Results on 1 molecule are retold here after ChEMBL document CHEMBL1140923, “Discovery of imidazo[1,2-b]thiazole derivatives as novel SIRT1 activators” (J Med Chem, 2009).

pIC50: −log10 of the molar value. Activity calls are given as the source filed them. The calls are words filed in the database; no cut-off is given here.

In data set [1] the target is Cytochrome P450 3A4 (Homo sapiens, UniProt P08684). The experiment in a line: Inhibition of CYP3A4 at 25 uM. Type of data set: ADME. The method, boiled down:
(§1)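 Inhibition of CYP isozymes was tested up to a highest concentration of 25 µM.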

Data set [2] deals with T1, NAD-dependent protein deacetylase sirtuin-1 (Homo sapiens) (UniProt Q96EB6).
T1 sequence (whole entry): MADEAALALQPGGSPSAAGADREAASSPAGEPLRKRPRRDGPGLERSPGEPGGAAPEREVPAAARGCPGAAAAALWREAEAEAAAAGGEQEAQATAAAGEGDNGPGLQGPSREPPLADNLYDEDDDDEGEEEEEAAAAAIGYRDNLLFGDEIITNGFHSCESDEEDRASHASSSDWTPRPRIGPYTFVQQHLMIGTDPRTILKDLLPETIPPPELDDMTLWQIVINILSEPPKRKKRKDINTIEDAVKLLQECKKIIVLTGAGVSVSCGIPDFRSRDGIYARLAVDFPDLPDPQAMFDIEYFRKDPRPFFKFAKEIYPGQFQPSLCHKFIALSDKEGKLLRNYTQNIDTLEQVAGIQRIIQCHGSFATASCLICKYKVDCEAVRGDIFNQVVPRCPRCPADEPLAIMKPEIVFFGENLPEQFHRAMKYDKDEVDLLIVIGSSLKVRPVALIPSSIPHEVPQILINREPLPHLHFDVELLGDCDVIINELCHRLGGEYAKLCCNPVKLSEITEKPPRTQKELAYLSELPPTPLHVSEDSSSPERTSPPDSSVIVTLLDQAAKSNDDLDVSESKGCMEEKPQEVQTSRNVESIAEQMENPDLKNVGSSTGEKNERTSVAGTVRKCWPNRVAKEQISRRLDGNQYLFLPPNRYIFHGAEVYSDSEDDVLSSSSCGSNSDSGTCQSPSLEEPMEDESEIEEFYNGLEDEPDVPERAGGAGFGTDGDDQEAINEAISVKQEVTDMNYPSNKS
The experiment in a line: Activation of human SIRT1 expressed in Escherichia coli BL21Start assessed as concentration required to increase 50% enzyme activity by mass spectrometry assay. The procedure, abridged:
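Truncated SIRT1 was expressed in E. coli BL21Start (DE3) and purified on Ni2+ chelate. Reaction: 10 nM enzyme, 0.5 µM biotinylated, fluorophore-tagged p53-derived 20-mer acetyl-lysine peptide and 120 µM NAD+, in 50 mM Tris-acetate pH 8 with NaCl, KCl, MgCl2, 5 mM DTT and 0.05% BSA; DMSO vehicle; 25 min at 25 °C. Stopped with formic acid/nicotinamide; acetylated versus deacetylated peptide read by mass spectrometry. EC1.5 is the concentration raising activity by 50%, the mean of three titration curves.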

The target in data set [3] is T2, Muscarinic acetylcholine receptor M2 (Homo sapiens, UniProt P08172).
T2 sequence (P08172 whole entry): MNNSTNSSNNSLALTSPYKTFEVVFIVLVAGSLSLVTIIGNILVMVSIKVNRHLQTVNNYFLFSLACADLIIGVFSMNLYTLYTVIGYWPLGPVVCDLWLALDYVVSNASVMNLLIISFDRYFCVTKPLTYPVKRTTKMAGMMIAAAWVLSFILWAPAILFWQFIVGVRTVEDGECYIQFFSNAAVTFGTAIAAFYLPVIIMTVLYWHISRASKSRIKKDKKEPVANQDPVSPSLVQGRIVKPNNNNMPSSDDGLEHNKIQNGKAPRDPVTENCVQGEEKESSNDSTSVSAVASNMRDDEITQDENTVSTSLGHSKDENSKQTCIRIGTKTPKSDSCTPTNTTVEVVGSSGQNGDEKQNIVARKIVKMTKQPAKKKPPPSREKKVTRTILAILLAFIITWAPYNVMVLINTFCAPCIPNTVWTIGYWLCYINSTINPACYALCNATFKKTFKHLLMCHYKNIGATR
The experiment in a line: Inhibition of muscarinic M2 receptor.

Data set [4] can be described thus: AUC in Sprague-Dawley rat at 100 mg/kg, po or 10 mg/kg, iv. Type of data set: ADME, organism-based. Particulars: plasma. The procedure, abridged:
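Male Sprague-Dawley rats (250 g, 3 per dose group) received 100 mg/kg by oral gavage in 2% HPMC + 0.2% DOSS, or 10 mg/kg iv by tail vein in 10% ethanol/40% PEG/50% H2O. Blood was drawn at 0.033-24 h postdose for drug levels.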

The target in data set [5] is Cytochrome P450 2C19 (Homo sapiens, UniProt P33261). The experiment in a line: Inhibition of CYP2C19 at 25 uM. Format: ADME. The method, boiled down:
as §1

Data set [6] deals with Mus musculus. The experiment in a line: Antidiabetic activity in diet-induced obesity C57BL/6 mouse model assessed as reduction of plasma insulin level at 100 mg/kg, po daily once after 2 weeks. Type of data set: functional, organism-based. Also on record: dose 100 mg/kg. The method, boiled down: (§2)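 Male C57BL/6 mice were fed a 60%-fat diet from 9 weeks of age until about 40 g, in groups of 6-10. They were dosed by oral gavage once daily in 2% HPMC + 0.2% DOSS, with 29 at 100 mg/kg and rosiglitazone at 5 mg/kg, alongside vehicle groups on lean and high-fat diet. Fed glucose was read at weeks 2, 4, 6, 8 and 10. Clinical chemistry and hematology were also measured. Analysis by ANOVA.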

Data set [7] relates to Rattus norvegicus. Description: Antidiabetic activity in genetic Zucker fa/fa rat model assessed as reduction of fed blood glucose level at 100 mg/kg, po daily once after 3 weeks relative to control. Type of data set: functional, organism-based. The arrangement: dose 100 mg/kg. The method, boiled down: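 Male Zucker fa/fa rats, housed singly, were gavaged daily from 7 weeks of age with 100 mg/kg or vehicle (2% HPMC + 0.2% DOSS), 5 per group. Fed tail-vein glucose was taken on day 22. Also on day 22, after an overnight fast, sodium pyruvate 1 g/kg was given ip and glucose was read at 0-90 min.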

Data set [8] concerns Mus musculus. The experiment in a line: Antidiabetic activity in diet-induced obesity C57BL/6 mouse model assessed as reduction of plasma insulin level at 100 mg/kg, po daily once after 10 weeks. Type of data set: functional, organism-based. The arrangement: dose 100 mg/kg. The method, boiled down:
as §2

In data set [9] the test system is Mus musculus. Description: Antidiabetic activity in diet-induced obesity C57BL/6 mouse model assessed as reduction of fed blood glucose level at 100 mg/kg, po daily once for 1 week after 10 weeks. Format: functional. The arrangement: scale not given: the % may be the effect or the level left. The method, boiled down: as §2
The target of data set [10] is Cytochrome P450 2C9 (Homo sapiens, UniProt P11712). Description: Inhibition of CYP2C9 at 25 uM. Type of data set: ADME. The procedure, abridged: as §1
Chain of Cytochrome P450 2C9 (P11712 whole entry): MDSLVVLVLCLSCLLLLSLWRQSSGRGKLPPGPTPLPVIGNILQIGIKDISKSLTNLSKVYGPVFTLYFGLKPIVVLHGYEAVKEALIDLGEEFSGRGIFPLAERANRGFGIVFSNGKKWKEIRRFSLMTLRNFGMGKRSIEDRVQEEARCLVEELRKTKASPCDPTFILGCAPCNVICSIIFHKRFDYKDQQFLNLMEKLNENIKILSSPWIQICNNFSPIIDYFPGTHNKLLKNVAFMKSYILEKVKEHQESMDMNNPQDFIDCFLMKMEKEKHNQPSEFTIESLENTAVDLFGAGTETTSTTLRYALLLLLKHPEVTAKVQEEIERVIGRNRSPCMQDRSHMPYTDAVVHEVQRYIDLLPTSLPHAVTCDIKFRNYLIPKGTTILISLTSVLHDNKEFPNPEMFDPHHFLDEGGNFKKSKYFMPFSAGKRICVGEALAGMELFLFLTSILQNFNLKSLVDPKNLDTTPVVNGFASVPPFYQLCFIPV
A short description of data set [11]: AUC in C57BL/6 mouse at 100 mg/kg, po or 10 mg/kg, iv. Format: ADME, organism-based. As to conditions: plasma. The method, boiled down:
(§3)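 Male C57BL/6 mice (18-22 g; 3 per dose group per time point), given 100 mg/kg po as the hydrochloride salt in 2% HPMC + 0.2% DOSS, or 10 mg/kg iv by tail vein in 10% ethanol/40% polyethylene glycol/50% H2O. Plasma was taken at 5, 30, 120 and 360 min after dosing and drug levels were measured.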

Data set [12] is described as follows: Terminal half life in C57BL/6 mouse at 100 mg/kg, po or 10 mg/kg, iv. Format: ADME, organism-based. As to conditions: in vivo, read-out: beta t1/2 (converted). The procedure, abridged:
as §3

Chain of Cytochrome P450 3A4 (P08684 whole entry): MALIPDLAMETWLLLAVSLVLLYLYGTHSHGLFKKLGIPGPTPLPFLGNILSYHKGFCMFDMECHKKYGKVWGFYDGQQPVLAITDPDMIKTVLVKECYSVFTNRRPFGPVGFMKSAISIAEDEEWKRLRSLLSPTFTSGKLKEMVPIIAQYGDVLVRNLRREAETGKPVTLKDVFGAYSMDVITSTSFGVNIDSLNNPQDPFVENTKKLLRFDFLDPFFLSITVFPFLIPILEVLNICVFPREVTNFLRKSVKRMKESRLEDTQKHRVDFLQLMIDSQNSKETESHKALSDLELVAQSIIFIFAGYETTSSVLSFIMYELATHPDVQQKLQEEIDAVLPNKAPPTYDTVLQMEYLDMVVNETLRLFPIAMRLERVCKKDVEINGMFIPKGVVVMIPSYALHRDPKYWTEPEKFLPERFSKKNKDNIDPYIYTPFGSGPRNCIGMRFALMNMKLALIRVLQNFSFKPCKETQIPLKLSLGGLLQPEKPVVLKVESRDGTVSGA
Chain of Cytochrome P450 2C19 (P33261 whole entry): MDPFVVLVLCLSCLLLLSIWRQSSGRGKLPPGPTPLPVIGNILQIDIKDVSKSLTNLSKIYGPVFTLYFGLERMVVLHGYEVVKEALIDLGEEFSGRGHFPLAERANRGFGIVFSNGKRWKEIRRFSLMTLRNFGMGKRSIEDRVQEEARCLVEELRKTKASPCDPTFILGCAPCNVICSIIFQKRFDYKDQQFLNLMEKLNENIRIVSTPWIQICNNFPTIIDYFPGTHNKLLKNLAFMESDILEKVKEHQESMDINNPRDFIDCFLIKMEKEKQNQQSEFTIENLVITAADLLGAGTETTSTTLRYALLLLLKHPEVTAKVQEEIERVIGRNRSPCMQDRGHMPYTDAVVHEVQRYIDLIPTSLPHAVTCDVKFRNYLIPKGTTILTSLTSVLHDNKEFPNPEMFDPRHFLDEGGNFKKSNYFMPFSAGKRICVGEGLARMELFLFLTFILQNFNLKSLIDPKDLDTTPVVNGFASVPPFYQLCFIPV

For orientation: pIC50 means the negative decadic logarithm of the IC50, by convention in mol/L. The AUC is the area under the concentration-time curve, a measure of exposure. Take `O=C(Nc1ccccc1-c1cn2c(CN3CCNCC3)csc2n1)c1cnc2ccccc2n1`: the Activity result in data set [1] was “Not Active”; in [2] it was 0.16 µM; in data set [5], “Not Active”; in data set [9], 15%; in data set [10] it was “Not Active”. Moreover, in [3], the pIC50 was 5.20. Also, the AUC in data set [4] came out at 3700 ng·h/mL; in [11] it was 7900 ng·h/mL. Further, the outcome in data set [6], in data set [7] and in data set [8] was Active. In addition, in data set [12], the half-life is 5 h.
